Assay results reported in the M2OR odorant receptor database.

What was measured:
Settings in all cases: stereoisomer not certain
OR1A1 (Homo sapiens) = molecular target: T1, OR1A1 (Homo sapiens) (UniProt Q9P1Q5)
T1 sequence (whole entry): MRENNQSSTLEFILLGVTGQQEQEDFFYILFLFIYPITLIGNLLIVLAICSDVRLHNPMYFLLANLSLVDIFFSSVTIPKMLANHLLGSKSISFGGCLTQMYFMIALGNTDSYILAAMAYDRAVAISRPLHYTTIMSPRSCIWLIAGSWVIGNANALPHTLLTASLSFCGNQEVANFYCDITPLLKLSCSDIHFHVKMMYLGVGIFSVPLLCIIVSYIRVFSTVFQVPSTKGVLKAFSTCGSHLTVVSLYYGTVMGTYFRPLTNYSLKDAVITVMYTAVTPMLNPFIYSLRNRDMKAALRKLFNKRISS
Summary of the method: (§1)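 Each receptor–molecule pair is labelled responsive or non-responsive (inactive) according to whether the original authors judged the measured signal statistically different from baseline. The data were taken from the main text and supplementary material of published papers and checked for typos and inconsistencies. Assay methods differed by source, with transient luciferase assays in mammalian cell lines being common.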

OR13C2 (Homo sapiens) = molecular target: T2, OR13C2 (Homo sapiens) (UniProt Q8NGS9)
T2 sequence (whole entry): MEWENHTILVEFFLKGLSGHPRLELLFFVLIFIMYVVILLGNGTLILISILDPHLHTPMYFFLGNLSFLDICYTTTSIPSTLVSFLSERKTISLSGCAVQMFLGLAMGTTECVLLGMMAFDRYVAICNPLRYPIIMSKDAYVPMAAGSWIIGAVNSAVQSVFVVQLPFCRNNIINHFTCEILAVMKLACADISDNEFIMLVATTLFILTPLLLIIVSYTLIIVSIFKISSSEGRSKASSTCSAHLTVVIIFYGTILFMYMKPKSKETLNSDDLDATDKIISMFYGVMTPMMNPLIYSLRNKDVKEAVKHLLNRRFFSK
Summary of the method: as §1

OR13C3 (Homo sapiens) = molecular target: T3, OR13C3 (Homo sapiens) (UniProt Q8NGS6)
T3 sequence (whole entry): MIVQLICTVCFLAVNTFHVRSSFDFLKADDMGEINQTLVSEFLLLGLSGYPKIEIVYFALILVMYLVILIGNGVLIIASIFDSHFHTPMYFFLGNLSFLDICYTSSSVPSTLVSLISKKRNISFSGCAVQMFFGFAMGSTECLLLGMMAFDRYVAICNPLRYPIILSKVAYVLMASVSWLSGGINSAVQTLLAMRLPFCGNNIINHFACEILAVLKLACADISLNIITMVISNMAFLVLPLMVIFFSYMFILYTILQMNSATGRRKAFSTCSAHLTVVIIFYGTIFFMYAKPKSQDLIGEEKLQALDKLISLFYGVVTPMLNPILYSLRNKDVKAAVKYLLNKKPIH
Summary of the method: as §1

OR13C4 (Homo sapiens) = molecular target: T4, OR13C4 (Homo sapiens) (UniProt Q8NGS5)
T4 sequence (whole entry): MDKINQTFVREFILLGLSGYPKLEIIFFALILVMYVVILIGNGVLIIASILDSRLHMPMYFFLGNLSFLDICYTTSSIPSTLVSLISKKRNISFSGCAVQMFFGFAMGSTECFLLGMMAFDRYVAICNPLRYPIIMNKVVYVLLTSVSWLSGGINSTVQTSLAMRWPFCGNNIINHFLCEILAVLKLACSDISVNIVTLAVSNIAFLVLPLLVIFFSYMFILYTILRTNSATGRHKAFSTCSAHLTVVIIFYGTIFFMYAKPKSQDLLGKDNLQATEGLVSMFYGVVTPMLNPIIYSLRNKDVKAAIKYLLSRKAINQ
Summary of the method: as §1

OR13C5 (Homo sapiens) = molecular target: T5, OR13C5 (Homo sapiens) (UniProt Q8NGS8)
T5 sequence (whole entry): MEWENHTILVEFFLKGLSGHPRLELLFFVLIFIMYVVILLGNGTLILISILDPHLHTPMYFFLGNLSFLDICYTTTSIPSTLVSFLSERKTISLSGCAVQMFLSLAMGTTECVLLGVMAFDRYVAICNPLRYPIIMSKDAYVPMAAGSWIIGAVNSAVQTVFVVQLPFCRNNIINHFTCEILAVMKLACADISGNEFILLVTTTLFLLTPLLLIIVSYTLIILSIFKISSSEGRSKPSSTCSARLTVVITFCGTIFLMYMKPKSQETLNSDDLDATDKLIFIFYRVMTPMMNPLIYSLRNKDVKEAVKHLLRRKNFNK
Summary of the method: as §1

OR13C8 (Homo sapiens) = molecular target: T6, OR13C8 (Homo sapiens) (UniProt Q8NGS7)
T6 sequence (whole entry): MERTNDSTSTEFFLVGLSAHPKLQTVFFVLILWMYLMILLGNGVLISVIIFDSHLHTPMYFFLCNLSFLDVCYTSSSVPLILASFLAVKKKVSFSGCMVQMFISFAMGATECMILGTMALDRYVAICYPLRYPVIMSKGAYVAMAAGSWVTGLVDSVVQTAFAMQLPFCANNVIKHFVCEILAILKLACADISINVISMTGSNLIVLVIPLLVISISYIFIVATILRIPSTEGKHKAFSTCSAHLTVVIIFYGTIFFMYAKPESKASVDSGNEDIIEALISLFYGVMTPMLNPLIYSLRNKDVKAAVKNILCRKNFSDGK
Summary of the method: as §1

OR13C9 (Homo sapiens) = molecular target: T7, OR13C9 (Homo sapiens) (UniProt Q8NGT0)
T7 sequence (whole entry): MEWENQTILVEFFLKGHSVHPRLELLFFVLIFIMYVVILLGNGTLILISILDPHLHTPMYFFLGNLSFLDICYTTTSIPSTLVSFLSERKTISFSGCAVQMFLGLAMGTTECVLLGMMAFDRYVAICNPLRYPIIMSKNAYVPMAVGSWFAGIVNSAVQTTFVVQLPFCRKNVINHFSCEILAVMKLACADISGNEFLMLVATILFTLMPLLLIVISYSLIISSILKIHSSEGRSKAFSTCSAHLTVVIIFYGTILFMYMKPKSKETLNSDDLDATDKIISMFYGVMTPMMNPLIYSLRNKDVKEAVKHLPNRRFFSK
Summary of the method: as §1

OR13D1 (Homo sapiens) = molecular target: T8, OR13D1 (Homo sapiens) (UniProt Q8NGV5)
T8 sequence (whole entry): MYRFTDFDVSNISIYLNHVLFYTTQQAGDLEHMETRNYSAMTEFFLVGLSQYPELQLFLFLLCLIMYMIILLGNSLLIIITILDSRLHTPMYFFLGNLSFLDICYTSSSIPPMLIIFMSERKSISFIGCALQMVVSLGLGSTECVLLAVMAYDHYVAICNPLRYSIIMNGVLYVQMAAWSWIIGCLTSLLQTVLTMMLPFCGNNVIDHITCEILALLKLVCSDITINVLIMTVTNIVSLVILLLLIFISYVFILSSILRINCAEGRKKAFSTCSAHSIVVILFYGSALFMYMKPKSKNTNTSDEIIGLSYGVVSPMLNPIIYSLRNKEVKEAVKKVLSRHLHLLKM
Summary of the method: as §1

OR13F1 (Homo sapiens) = molecular target: T9, OR13F1 (Homo sapiens) (UniProt Q8NGS4)
T9 sequence (whole entry): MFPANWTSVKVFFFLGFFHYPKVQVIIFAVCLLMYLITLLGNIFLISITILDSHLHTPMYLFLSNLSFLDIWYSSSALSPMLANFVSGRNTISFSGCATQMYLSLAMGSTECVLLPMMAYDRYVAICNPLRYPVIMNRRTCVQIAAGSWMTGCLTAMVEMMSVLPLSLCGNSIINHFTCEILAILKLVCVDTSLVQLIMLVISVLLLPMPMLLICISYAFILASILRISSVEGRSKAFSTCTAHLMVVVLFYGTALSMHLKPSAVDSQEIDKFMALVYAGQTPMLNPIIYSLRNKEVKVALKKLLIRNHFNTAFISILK
Summary of the method: as §1

OR13G1 (Homo sapiens) = molecular target: T10, OR13G1 (Homo sapiens) (UniProt Q8NGZ3)
T10 sequence (whole entry): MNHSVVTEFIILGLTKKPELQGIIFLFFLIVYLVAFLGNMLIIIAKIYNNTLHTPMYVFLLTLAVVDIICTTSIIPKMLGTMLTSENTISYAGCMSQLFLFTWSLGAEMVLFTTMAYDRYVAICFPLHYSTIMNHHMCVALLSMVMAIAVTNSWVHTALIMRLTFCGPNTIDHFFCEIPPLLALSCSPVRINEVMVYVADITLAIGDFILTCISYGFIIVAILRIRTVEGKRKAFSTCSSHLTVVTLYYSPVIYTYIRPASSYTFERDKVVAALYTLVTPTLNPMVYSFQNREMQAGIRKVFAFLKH
Summary of the method: as §1

OR13H1 (Homo sapiens) = molecular target: T11, OR13H1 (Homo sapiens) (UniProt Q8NG92)
T11 sequence (whole entry): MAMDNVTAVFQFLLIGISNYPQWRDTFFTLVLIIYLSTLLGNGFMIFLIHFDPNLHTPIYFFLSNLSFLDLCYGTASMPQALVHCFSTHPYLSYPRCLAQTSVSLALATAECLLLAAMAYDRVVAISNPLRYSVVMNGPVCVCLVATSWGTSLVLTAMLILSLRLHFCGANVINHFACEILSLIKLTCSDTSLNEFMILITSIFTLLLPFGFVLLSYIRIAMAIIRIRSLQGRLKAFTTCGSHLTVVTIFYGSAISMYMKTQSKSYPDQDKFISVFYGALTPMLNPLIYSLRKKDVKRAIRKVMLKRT
Summary of the method: as §1

OR13J1 (Homo sapiens) = molecular target: T12, OR13J1 (Homo sapiens) (UniProt Q8NGT2)
T12 sequence (whole entry): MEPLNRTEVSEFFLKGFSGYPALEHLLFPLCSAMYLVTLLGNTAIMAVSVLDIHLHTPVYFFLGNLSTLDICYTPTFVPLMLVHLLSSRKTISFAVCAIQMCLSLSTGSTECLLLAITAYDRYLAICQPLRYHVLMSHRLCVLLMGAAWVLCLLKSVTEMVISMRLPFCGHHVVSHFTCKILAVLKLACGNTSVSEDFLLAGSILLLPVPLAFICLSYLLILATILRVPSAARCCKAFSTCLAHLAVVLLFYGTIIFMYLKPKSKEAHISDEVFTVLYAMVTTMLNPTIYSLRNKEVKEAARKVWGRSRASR
Summary of the method: as §1

OR14A16 (Homo sapiens) = molecular target: T13, OR14A16 (Homo sapiens) (UniProt Q8NHC5)
T13 sequence (whole entry): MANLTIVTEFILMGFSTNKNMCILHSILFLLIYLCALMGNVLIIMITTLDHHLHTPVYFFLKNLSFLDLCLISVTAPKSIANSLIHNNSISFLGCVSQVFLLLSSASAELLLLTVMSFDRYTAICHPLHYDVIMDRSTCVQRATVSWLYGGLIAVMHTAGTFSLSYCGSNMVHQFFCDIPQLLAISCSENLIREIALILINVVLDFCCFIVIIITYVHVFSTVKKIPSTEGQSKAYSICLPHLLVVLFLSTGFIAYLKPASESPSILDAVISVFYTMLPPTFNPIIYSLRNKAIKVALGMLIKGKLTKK
Summary of the method: as §1

OR14A2 (Homo sapiens) = molecular target: T14, OR14A2 (Homo sapiens) (UniProt Q96R54)
T14 sequence (whole entry): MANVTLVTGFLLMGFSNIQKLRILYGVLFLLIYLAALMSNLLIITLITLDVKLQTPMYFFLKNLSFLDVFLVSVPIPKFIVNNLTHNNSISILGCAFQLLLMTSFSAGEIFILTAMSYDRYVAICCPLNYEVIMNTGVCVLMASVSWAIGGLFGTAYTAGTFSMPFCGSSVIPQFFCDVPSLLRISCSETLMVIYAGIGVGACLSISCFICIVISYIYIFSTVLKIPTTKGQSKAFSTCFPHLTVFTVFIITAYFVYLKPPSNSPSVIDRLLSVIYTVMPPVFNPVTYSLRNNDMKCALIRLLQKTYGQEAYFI
Summary of the method: as §1

OR14C36 (Homo sapiens) = molecular target: T15, OR14C36 (Homo sapiens) (UniProt Q8NHC7)
T15 sequence (whole entry): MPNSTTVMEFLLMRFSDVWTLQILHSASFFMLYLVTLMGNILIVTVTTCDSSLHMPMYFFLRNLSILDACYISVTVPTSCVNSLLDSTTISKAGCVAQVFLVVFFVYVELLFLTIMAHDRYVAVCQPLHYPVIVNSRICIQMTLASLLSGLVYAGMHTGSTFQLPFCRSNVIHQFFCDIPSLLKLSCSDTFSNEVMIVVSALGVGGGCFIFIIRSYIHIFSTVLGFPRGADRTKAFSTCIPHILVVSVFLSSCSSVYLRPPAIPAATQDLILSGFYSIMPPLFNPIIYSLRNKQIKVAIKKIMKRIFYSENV
Summary of the method: as §1

OR14I1 (Homo sapiens) = molecular target: T16, OR14I1 (Homo sapiens) (UniProt A6ND48)
T16 sequence (whole entry): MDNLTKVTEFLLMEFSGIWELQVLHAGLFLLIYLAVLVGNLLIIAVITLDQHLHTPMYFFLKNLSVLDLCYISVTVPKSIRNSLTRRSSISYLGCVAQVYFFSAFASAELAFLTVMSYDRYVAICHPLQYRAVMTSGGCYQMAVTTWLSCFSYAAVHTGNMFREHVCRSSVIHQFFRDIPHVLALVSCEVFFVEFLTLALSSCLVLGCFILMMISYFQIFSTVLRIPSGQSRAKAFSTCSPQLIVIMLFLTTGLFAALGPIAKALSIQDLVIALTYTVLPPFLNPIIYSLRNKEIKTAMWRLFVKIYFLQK
Summary of the method: as §1

OR14J1 (Homo sapiens) = molecular target: T17, OR14J1 (Homo sapiens) (UniProt Q9UGF5)
T17 sequence (whole entry): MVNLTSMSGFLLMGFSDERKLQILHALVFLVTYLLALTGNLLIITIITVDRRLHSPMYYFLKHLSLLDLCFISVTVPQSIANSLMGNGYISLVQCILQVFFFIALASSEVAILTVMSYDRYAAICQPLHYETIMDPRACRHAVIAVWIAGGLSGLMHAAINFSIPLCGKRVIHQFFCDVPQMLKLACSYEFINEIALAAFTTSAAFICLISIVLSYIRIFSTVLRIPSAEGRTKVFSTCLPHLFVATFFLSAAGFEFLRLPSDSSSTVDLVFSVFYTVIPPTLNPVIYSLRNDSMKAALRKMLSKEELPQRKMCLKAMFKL
Summary of the method: as §1

OR14K1 (Homo sapiens) = molecular target: T18, OR14K1 (Homo sapiens) (UniProt Q8NGZ2)
T18 sequence (whole entry): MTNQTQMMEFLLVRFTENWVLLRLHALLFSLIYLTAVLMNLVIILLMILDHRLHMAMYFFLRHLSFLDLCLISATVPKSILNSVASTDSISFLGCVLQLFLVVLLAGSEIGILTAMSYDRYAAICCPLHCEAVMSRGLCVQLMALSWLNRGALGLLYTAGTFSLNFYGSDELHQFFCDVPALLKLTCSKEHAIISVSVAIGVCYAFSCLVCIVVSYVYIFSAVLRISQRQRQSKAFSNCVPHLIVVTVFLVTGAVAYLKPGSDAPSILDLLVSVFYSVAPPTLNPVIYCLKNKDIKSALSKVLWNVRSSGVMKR
Summary of the method: as §1

Measured: odorant receptor agonist call;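 also: active if original authors judged signal statistically different from baseline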

CCC=CCCOC(C)=O
inactive: OR1A1 (Homo sapiens)

CCCCCCC=CCCC=O
inactive: all assays above
